Bridge positions count the residues as written; N and C are the ends. Square brackets hold non-standard residues; d marks the D form. Peptide text beside a SMILES is read from it. * marks the point of attachment. Orn(Pr) = CCCNCCC[C@H](N)C(=O)O; NHCH(CH2OH)2 = OCC(CO)N*; Orn = NCCC[C@H](N)C(=O)O
Assays:
[1] = target: Vasopressin V1a/V2 (Homo sapiens) (UniProt P30518+P37288); assay: Selectivity ratio of EC50 for human vasopressin V2 receptor to EC50 for human vasopressin V1a receptor
Vasopressin V2 receptor [2] = target: T1, Vasopressin V2 receptor (Homo sapiens, UniProt P30518); assay: Agonist activity at recombinant human vasopressin V2 receptor expressed in HEK293 cells by luciferase reporter gene assay; format: functional, cell-based
Oxytocin receptor = target: T2, Oxytocin receptor (Homo sapiens, UniProt P30559); assay: Agonist activity at human OT receptor expressed in CHO-K1 cells by luciferase reporter gene assay; format: functional, cell-based
T2 sequence (P30559 whole entry): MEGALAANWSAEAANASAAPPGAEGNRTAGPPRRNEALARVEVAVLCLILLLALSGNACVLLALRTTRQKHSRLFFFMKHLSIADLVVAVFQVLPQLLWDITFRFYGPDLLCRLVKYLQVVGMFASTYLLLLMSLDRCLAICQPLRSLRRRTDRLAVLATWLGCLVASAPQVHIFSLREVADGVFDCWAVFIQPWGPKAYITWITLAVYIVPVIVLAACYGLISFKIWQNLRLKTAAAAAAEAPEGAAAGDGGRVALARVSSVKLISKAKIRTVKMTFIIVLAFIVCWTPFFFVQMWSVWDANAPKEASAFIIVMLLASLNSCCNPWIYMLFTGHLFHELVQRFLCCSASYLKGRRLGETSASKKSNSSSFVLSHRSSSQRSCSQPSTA

Vasopressin V1b receptor = target: T3, Vasopressin V1b receptor (Homo sapiens, UniProt P47901); assay: Agonist activity at recombinant human vasopressin V1b receptor expressed in Flp-In-293 cells by luciferase reporter gene assay; format: functional, cell-based; conditions: read-out: EC50
T3 sequence (P47901 whole entry): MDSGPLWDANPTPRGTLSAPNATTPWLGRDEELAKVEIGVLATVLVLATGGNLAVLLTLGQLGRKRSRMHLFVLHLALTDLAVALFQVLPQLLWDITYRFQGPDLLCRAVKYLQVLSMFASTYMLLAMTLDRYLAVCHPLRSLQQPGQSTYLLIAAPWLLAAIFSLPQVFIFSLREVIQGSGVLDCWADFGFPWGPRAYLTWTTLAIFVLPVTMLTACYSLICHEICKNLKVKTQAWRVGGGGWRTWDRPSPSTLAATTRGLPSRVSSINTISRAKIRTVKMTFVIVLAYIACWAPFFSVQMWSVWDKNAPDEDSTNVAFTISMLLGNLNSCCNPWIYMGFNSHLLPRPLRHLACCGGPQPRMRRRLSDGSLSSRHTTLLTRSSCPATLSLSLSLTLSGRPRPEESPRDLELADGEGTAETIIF
Outline: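 Reporter gene assays in HEK293 cells transiently cotransfected with V1a (human or rat) or human V2 receptor vector plus NFAT-luciferase (V1a) or CRE-luciferase (V2) reporter; V1b in Flp-In-293 stably expressing receptor, OT in CHO-K1 stably expressing receptor, both transiently transfected with NFAT-luciferase. Two days post-transfection, peptides added for 5 h at 37 °C, lysis with luciferin, luminescence read.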

Rattus norvegicus [3] = assay: Vasoconstriction in Wistar rat assessed as decay in vasopressive duration of action at 0.3 nmol/kg, iv bolus measured over 10 sec interval; format: functional; set-up: unit not given here
[4] = target: T4, Oxytocin receptor (Homo sapiens) (UniProt P30559); assay: Partial agonist activity at human OT receptor expressed in CHO-K1 cells by luciferase reporter gene assay; format: functional, cell-based
T4 sequence (whole entry): T2 sequence (P30559 whole entry)
Outline: (§1)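 Same luciferase reporter systems (OT in stable CHO-K1, V1b in stable Flp-In-293, each with transient NFAT-luciferase; V1a in HEK293 with NFAT-luciferase, V2 in HEK293 with CRE-luciferase). Peptides added for 5 h at 37 °C two days post-transfection, luminescence read. Partial agonism means efficacy <70%.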

Homo sapiens [5] = species on record: Homo sapiens; assay: Selectivity ratio of EC50 for human oxytocin receptor to EC50 for human vasopressin V1a receptor
Homo sapiens [6] = species on record: Homo sapiens; assay: Selectivity ratio of EC50 for human vasopressin V1b receptor to EC50 for human vasopressin V1a receptor
Vasopressin V1a receptor [7] = target: T5, Vasopressin V1a receptor (Homo sapiens, UniProt P37288); assay: Agonist activity at recombinant human vasopressin V1a receptor expressed in HEK293 cells by luciferase reporter gene assay; format: functional, cell-based; conditions: read-out: EC50
Target sequence in this assay (P37288 whole entry): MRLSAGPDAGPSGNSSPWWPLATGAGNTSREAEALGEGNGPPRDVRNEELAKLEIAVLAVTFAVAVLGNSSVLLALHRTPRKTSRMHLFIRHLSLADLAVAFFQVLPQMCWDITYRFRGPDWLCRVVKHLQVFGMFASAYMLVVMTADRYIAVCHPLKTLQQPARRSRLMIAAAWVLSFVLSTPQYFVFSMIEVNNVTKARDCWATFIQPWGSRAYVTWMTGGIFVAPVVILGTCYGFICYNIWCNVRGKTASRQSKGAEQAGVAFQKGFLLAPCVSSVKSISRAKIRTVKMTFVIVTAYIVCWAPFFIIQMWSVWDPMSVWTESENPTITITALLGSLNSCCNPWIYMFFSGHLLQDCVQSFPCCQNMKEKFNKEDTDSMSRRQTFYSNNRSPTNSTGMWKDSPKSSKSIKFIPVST

Vasopressin V2 receptor [8] = target: T1, Vasopressin V2 receptor; assay: Partial agonist activity at recombinant human vasopressin V2 receptor expressed in HEK293 cells by luciferase reporter gene assay; format: functional, cell-based; outline: as §1
Vasopressin V1a receptor [9] = target: Vasopressin V1a receptor (Rattus norvegicus, UniProt P30560); assay: Agonist activity at recombinant rat vasopressin V1a receptor expressed in HEK293 cells by luciferase reporter gene assay; format: functional, cell-based; conditions: read-out: EC50
Rattus norvegicus [10] = assay: Vasoconstriction in Wistar rat assessed as assessed as decay in vasopressive duration of action at 3 nmol/kg, iv bolus measured over 10 sec interval; format: functional
Outline: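 Fasted male Wistar rats (206–340 g) under isoflurane, then thiobutabarbital 150 mg/kg ip, ventilated, 37–38 °C, with carotid pressure and jugular dosing. Dibenamine 1.8 mg/rat iv pretreatment. Sequence: iv boluses (0.5 mL/kg) of heparinized vehicle, then two reference doses of 0.1 nmol/kg, then two test doses; one matches the reference diastolic pressure rise. Relative duration = reference decay rate / test decay rate; mean ± SEM.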

Vasopressin V1a receptor [11] = target: T5, Vasopressin V1a receptor; assay: Partial agonist activity at recombinant human vasopressin V1a receptor expressed in HEK293 cells by luciferase reporter gene assay; format: functional, cell-based; outline: as §1
Target sequence in this assay (P37288 whole entry, looked up): as the sequence (P37288 whole entry) above

[12] = target: T6, Vasopressin V1b receptor (Homo sapiens) (UniProt P47901); assay: Partial agonist activity at recombinant human vasopressin V1b receptor expressed in Flp-In-293 cells by luciferase reporter gene assay; format: functional, cell-based; outline: as §1
T6 sequence (whole entry): T3 sequence (P47901 whole entry)

T1 sequence (P30518 whole entry): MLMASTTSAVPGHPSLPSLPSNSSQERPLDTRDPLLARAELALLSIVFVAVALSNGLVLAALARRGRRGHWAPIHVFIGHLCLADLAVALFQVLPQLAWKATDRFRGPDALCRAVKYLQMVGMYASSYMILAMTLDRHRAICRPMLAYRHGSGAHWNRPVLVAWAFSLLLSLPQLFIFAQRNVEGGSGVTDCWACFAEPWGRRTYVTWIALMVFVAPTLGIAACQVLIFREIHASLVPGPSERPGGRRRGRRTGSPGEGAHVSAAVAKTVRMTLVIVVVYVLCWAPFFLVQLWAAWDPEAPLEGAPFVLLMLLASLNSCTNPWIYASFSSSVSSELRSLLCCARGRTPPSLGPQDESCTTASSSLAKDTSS
Vasopressin V1a/V2 (Homo sapiens), sequence (P30518 whole entry, looked up): as the sequence (P30518 whole entry) above
Vasopressin V1a/V2 (Homo sapiens), sequence (P37288 whole entry, looked up): as the sequence (P37288 whole entry) above
Vasopressin V1a receptor (Rattus norvegicus, UniProt P30560), sequence (P30560 whole entry): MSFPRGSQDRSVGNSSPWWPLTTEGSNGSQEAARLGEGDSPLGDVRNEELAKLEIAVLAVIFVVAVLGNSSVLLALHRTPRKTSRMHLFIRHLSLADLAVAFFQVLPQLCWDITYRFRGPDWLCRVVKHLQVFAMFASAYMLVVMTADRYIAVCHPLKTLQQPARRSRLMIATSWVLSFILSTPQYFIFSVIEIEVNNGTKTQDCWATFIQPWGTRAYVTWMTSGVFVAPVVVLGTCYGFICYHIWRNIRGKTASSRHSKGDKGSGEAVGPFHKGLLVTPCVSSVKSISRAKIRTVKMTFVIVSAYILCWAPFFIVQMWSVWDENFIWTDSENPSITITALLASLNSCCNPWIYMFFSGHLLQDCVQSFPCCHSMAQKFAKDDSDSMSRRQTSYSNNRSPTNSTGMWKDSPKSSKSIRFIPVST

SMILES	Ratio EC50 [1]	EC50 (Vasopressin V2 receptor [2]; read-out: EC50) [µM]	EC50 (Oxytocin receptor; read-out: EC50) [µM]	EC50 (Oxytocin receptor; read-out: pEC50 (converted)) [µM]	EC50 (Vasopressin V1b receptor) [µM]	Time (Rattus norvegicus [3])	Efficacy [4] [%]	Ratio EC50 (Homo sapiens [5])	Ratio EC50 (Homo sapiens [6])	EC50 (Vasopressin V1a receptor [7]) [µM]	Efficacy (Vasopressin V2 receptor [8]) [%]	EC50 (Vasopressin V1a receptor [9]) [µM]	EC50 (Vasopressin V2 receptor [2]; hek293, read-out: EC50) [µM]	EC50 (Vasopressin V2 receptor [2]; read-out: pEC50 (converted)) [µM]	EC50 (Oxytocin receptor; cho-k1, read-out: EC50) [µM]	Time (Rattus norvegicus [10]) [unitless ratio]	Efficacy (Vasopressin V1a receptor [11]) [%]	Efficacy [12] [%]
CC[C@H](C)[C@@H]1NC(=O)[C@H](Cc2ccccc2)NC(=O)[C@@H](N)CSSC[C@@H](C(=O)N2CCC[C@H]2C(=O)N[C@@H](CCCNC(C)C)C(=O)NCC(N)=O)NC(=O)[C@H](CC(N)=O)NC(=O)[C@H](CCCC(N)=O)NC1=O [SELEPRESSIN]	1100	2.7	1.1	1.1	0.34	1.4	< 70	450	140	0.0024	< 70	0.00055	–	–	–	–	–	–
CC[C@H](C)[C@@H]1NC(=O)[C@H](Cc2ccccc2)NC(=O)[C@@H](N)CSSC[C@@H](C(=O)N2CCC[C@H]2C(=O)N[C@@H](CCCN)C(=O)NCC(N)=O)NC(=O)[C@H](CC(N)=O)NC(=O)[C@H](CC(N)=O)NC1=O (H-CFINNCP[Orn]G-NH2; disulfide 1-6)	> 7100	–	–	> 10	0.029	–	–	> 7100	20	0.0014	–	0.0082	> 10	> 10	> 10	1.4	–	–
CCCNCCC[C@H](NC(=O)[C@@H]1CCCN1C(=O)[C@@H]1CSSC[C@H](N)C(=O)N[C@@H](Cc2ccccc2)C(=O)N[C@@H]([C@@H](C)CC)C(=O)N[C@@H](CCC(N)=O)C(=O)N[C@@H](CC(N)=O)C(=O)N1)C(=O)NCC(N)=O (H-CFIQNCP[Orn(Pr)]G-NH2; disulfide 1-6)	660	0.14	0.032	–	0.038	1.9	–	150	180	0.00021	–	0.0001	–	–	–	–	–	–
CC[C@H](C)[C@@H]1NC(=O)[C@H](Cc2ccccc2)NC(=O)[C@@H](N)CSSC[C@@H](C(=O)N2CCC[C@H]2C(=O)N[C@@H](CCCN)C(=O)NCC(N)=O)NC(=O)[C@H](CC(N)=O)NC(=O)[C@H](CC(=O)NC(CO)CO)NC1=O (H-CFID(NHCH(CH2OH)2)NCP[Orn]G-NH2; disulfide 1-6)	> 620	–	–	> 10	0.062	–	–	> 620	3.8	0.016	–	–	> 10	> 10	> 10	–	< 70	< 70
CCCNCCC[C@H](NC(=O)[C@@H]1CCCN1C(=O)[C@@H]1CSSC[C@H](N)C(=O)N[C@@H](Cc2ccccc2)C(=O)N[C@@H]([C@@H](C)CC)C(=O)N[C@@H](CC(N)=O)C(=O)N[C@@H](CC(N)=O)C(=O)N1)C(=O)NCC(N)=O (H-CFINNCP[Orn(Pr)]G-NH2; disulfide 1-6)	> 6600	–	–	> 10	0.031	–	–	> 6600	20	0.0015	–	–	> 10	> 10	> 10	–	–	< 70
